Measured values published in ChEMBL document CHEMBL2046280, “Discovery of the novel potent and selective FLT3 inhibitor 1-{5-[7-(3- morpholinopropoxy)quinazolin-4-ylthio]-[1,3,4]thiadiazol-2-yl}-3-p-tolylurea and its anti-acute myeloid leukemia (AML) activities in vitro and in vivo” (J Med Chem, 2012).
pIC50: −log10 of the molar value. Activity calls are given as the source filed them. The rule behind the calls is not given here.

Tests used:
[1] = biological target: Tyrosine-protein kinase JAK3 (Homo sapiens, UniProt P52333); assay: Inhibition of human JAK3
[2] = system: MV4-11; assay: Downregulation of Erk1/2 protein expression in human MV4-11 cells at 10 to 300 nM after 5 hrs by Western blot analysis; type: functional, cell-based
[3] = system: LoVo; assay: Cytotoxicity against human LoVo cells after 72 hrs by MTT assay
[4] = biological target: Vascular endothelial growth factor receptor 3 (Homo sapiens, UniProt P35916); assay: Inhibition of human FLT4
[5] = Cytotoxicity against human H820 cells after 72 hrs by MTT assay; conditions: NCI-H820, 72 h
[6] = Cmax in Sprague-Dawley rat at 40 mg/kg, ip; type: ADME, organism-based; parameters: dose 40 mg/kg, route intraperitoneal; conditions: in vivo
Summary of the method: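 Male Sprague−Dawley rats (200−250 g), n = 3, fasted overnight, with a femoral-vein catheter for blood sampling. Single 40 mg/kg ip dose; plasma drug levels measured by LC-MS/MS.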

[7] = biological target: Serine/threonine-protein kinase pim-1 (Homo sapiens, UniProt P11309); assay: Inhibition of human Pim1
[8] = biological target: Serine/threonine-protein kinase PLK1 (Homo sapiens, UniProt P53350); assay: Inhibition of human PLK1
[9] = biological target: Tyrosine-protein kinase Lck (Homo sapiens, UniProt P06239); assay: Inhibition of human Lck
[10] = system: MV4-11; assay: Antitumor activity against human MV4-11 cells xenografted in NOD-SCID mouse assessed as tumor mitotic index at 20 mg/kg, ip administered qd for 21 days measured after 2 to 3 days of last dose by Ki67 staining-based immunohistochemical analysis; type: functional, organism-based; parameters: dose 20 mg/kg
Summary of the method: (§1)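 NOD-SCID mice bearing MV4-11 tumours received 20 mg/kg/d ip and were sacrificed at set times after dosing. Tumours were formalin-fixed and paraffin-embedded, and 4−8 μm sections were cut. Proliferation by Ki67 immunostaining, apoptosis by TUNEL staining, tissue by hematoxylin staining; light-microscope imaging.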

[11] = system: K562; assay: Cytotoxicity against human K562 cells after 72 hrs by MTT assay; conditions: K562, 72 h
[12] = system: HCT-116; assay: Cytotoxicity against FLT3-independent human HCT116 cells after 72 hrs by MTT assay; type: functional, cell-based; conditions: HCT-116, 72 h
Summary of the method: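 Adherent lines at 2−5 × 10³ cells/well were allowed to settle 24 h, then the medium was replaced with serial inhibitor dilutions for 72 h. MTT was added for 2−4 h, followed by dissolution in 100% DMSO. OD read at 570 nm. Viability relative to 0.1% DMSO controls; triplicate. Grown in RPMI 1640 or DMEM with 10% FBS, 5% CO₂, 37 °C.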

[13] = biological target: Vascular endothelial growth factor receptor 2 (Homo sapiens, UniProt P35968); assay: Inhibition of human KDR
[14] = system: SK-OV-3; assay: Cytotoxicity against human SKOV3 cells after 72 hrs by MTT assay; conditions: SK-OV-3, 72 h
[15] = system: MV4-11; assay: Antitumor activity against human MV4-11 cells xenografted in NOD-SCID mouse assessed as increase in apoptotic cells at 20 mg/kg, ip administered qd for 21 days measured after 2 to 3 days of last dose by TUNEL analysis; type: functional, organism-based; parameters: dose 20 mg/kg; conditions: TDE = time-dependent effect; summary of the method: as §1
[16] = system: MV4-11; assay: Antitumor activity against human MV4-11 cells xenografted in NOD-SCID mouse assessed as tumor growth regression at 100 mg/kg, ip once daily for 21 days measured every 3 days; type: functional, organism-based; parameters: dose 100 mg/kg
Summary of the method: (§2)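 Female NOD-SCID mice, 6−7 weeks old, received 100 μL of MV4-11 cells (1 × 10⁸/mL in serum-free medium) s.c. in the hind flank. At 300−500 mm³ tumours, mice were randomized (6 per group). Drug was dissolved in 25% (v/v) PEG400 plus 5% DMSO and given ip once daily at 5 mL/kg. Calipers every 3 days; volume = a × b²/2.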

[17] = biological target: Hepatocyte growth factor receptor (Homo sapiens, UniProt P08581); assay: Inhibition of human Met
[18] = system: SH-SY5Y; assay: Cytotoxicity against human SH-SY5Y cells after 72 hrs by MTT assay
[19] = biological target: T1, Receptor-type tyrosine-protein kinase FLT3 (Homo sapiens, UniProt P36888); assay: Inhibition of human FLT3
T1 sequence (P36888 whole entry): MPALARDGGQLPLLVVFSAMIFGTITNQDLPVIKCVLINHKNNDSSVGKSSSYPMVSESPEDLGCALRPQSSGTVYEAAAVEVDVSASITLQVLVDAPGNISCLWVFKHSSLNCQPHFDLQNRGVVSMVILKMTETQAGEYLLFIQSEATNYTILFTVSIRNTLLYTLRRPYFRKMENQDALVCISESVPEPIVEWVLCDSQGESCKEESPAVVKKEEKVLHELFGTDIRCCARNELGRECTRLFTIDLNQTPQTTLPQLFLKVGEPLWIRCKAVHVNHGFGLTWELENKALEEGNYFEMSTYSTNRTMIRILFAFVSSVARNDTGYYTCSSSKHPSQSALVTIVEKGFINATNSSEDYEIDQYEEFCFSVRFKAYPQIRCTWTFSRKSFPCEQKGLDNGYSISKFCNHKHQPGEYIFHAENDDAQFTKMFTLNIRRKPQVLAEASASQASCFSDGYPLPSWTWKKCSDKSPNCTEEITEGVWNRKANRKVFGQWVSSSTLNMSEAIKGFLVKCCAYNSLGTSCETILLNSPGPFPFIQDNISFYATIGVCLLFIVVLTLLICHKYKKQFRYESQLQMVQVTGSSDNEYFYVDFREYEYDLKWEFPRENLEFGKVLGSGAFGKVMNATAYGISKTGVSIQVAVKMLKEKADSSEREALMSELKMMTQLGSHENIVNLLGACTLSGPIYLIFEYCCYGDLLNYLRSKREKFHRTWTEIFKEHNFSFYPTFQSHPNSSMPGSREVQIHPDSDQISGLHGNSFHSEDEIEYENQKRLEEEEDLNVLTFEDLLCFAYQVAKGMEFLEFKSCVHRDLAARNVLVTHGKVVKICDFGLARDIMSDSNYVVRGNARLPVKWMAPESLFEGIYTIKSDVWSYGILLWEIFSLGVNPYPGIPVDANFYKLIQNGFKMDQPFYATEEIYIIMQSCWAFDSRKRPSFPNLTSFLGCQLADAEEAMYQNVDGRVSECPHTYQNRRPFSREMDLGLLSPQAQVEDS
Summary of the method: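 Human FLT3 kinase assayed across a dose−response series at 200 μM ATP.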

[20] = system: PC-9; assay: Cytotoxicity against human PC9 cells after 72 hrs by MTT assay; conditions: PC-9, 72 h
[21] = biological target: RAF proto-oncogene serine/threonine-protein kinase (Homo sapiens, UniProt P04049); assay: Inhibition of human c-Raf
[22] = system: MV4-11; assay: Antitumor activity against human MV4-11 cells xenografted in NOD-SCID mouse assessed as tumor growth inhibition at 100 mg/kg, ip once daily for 21 days measured every 3 days relative to control; type: functional; conditions: MV4-11, ip, route intraperitoneal, read-out: GI; summary of the method: as §2
[23] = system: Ramos; assay: Cytotoxicity against human Ramos cells after 72 hrs by MTT assay
[24] = system: PC-3; assay: Cytotoxicity against human PC3 cells after 72 hrs by MTT assay; conditions: PC-3, 72 h
[25] = biological target: Aurora kinase A (Homo sapiens, UniProt O14965); assay: Inhibition of human Aurora A

Sequence of RAF proto-oncogene serine/threonine-protein kinase (P04049 whole entry): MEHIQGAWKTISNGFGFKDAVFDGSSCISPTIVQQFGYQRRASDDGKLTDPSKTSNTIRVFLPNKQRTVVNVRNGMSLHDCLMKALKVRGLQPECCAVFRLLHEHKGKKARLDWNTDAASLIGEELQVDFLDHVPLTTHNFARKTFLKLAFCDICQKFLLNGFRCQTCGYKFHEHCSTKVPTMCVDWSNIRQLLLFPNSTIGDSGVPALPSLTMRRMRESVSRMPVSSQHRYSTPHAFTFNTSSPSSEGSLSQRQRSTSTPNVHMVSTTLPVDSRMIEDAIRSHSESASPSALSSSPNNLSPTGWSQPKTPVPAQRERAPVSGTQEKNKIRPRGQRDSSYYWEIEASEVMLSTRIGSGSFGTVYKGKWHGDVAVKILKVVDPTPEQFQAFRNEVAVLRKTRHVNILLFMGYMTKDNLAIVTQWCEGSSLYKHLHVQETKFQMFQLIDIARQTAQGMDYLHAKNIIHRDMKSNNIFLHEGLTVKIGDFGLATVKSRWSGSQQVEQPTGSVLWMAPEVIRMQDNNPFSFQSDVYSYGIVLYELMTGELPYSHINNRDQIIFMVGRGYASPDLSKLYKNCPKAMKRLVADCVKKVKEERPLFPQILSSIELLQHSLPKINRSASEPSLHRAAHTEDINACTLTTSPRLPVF
Sequence of Hepatocyte growth factor receptor (P08581 whole entry): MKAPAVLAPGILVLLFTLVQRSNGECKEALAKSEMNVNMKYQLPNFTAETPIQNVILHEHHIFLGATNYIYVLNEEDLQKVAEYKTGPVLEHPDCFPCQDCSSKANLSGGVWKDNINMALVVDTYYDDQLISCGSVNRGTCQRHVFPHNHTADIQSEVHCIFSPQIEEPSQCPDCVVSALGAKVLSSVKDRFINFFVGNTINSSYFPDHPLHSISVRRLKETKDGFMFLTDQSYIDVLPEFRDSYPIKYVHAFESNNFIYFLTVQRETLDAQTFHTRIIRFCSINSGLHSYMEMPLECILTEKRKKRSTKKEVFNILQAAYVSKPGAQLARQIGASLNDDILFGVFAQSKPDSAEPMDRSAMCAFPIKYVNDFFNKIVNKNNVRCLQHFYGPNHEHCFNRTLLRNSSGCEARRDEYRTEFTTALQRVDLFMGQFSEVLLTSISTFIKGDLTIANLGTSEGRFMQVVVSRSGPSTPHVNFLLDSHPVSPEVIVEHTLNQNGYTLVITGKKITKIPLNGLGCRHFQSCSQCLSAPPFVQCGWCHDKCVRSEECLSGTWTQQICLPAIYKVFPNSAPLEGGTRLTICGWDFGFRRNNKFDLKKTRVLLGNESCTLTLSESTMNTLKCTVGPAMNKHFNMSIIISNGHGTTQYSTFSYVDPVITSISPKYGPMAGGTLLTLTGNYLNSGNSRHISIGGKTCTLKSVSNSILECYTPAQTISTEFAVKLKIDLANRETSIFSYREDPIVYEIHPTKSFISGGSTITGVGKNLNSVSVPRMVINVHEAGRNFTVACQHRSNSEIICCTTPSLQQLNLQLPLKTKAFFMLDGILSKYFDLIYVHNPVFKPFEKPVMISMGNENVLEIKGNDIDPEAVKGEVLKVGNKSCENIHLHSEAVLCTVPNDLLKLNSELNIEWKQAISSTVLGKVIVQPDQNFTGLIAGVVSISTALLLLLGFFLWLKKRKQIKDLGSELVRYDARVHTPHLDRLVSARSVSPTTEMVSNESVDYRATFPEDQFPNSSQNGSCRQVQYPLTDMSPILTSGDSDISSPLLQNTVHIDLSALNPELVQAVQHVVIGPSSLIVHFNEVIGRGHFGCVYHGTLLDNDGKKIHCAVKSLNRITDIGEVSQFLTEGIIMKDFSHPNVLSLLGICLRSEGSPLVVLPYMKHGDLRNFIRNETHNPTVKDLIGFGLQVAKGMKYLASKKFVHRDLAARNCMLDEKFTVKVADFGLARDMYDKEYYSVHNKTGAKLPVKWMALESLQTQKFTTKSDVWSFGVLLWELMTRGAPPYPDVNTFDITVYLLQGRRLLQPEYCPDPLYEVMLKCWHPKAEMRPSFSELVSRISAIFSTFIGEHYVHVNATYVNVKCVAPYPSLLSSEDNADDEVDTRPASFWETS
Sequence of Tyrosine-protein kinase JAK3 (P52333 whole entry): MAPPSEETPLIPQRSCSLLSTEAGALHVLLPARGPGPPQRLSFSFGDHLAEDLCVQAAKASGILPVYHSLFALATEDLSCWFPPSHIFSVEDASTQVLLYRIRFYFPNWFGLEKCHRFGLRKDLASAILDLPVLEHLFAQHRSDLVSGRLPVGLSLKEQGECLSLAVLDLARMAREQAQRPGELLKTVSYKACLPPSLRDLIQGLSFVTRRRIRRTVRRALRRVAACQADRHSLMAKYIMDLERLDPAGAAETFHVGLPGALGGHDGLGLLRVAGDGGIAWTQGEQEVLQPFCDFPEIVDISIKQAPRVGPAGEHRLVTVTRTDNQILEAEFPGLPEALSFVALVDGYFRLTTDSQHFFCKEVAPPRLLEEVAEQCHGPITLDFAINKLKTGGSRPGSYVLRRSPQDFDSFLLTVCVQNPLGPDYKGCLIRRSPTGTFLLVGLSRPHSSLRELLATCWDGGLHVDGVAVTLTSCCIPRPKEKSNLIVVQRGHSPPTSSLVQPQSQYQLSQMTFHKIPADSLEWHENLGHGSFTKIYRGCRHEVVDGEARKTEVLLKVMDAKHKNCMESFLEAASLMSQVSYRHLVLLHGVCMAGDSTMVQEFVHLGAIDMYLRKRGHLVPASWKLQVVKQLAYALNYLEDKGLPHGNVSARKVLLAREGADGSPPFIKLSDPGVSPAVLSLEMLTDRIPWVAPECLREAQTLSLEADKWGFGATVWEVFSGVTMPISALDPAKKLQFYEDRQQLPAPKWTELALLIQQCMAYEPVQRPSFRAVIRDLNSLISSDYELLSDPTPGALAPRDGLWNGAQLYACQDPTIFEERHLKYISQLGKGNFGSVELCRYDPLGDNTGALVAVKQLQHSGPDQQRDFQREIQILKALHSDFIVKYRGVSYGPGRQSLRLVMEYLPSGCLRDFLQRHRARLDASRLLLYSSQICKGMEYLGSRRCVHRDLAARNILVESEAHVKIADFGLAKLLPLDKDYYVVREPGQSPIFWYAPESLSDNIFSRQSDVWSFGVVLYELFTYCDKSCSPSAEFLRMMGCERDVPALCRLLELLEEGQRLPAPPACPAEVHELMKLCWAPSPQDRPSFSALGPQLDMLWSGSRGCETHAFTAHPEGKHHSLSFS
Sequence of Serine/threonine-protein kinase PLK1 (P53350 whole entry): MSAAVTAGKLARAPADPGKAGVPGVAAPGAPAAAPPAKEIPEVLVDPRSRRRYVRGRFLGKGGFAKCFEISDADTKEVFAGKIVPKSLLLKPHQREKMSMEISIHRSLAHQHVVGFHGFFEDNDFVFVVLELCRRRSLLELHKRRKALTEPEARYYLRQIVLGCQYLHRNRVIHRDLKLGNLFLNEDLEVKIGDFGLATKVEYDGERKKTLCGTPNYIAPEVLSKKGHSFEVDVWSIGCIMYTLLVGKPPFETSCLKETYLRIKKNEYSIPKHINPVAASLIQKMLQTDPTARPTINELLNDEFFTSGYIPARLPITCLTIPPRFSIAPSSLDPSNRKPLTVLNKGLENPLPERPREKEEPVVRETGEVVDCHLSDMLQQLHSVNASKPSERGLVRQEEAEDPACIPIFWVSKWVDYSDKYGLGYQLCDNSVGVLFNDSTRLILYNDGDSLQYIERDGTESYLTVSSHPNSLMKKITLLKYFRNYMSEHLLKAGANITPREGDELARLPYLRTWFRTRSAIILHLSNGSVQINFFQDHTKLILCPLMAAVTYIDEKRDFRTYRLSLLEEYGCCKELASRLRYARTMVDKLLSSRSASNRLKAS
Sequence of Vascular endothelial growth factor receptor 3 (P35916 whole entry): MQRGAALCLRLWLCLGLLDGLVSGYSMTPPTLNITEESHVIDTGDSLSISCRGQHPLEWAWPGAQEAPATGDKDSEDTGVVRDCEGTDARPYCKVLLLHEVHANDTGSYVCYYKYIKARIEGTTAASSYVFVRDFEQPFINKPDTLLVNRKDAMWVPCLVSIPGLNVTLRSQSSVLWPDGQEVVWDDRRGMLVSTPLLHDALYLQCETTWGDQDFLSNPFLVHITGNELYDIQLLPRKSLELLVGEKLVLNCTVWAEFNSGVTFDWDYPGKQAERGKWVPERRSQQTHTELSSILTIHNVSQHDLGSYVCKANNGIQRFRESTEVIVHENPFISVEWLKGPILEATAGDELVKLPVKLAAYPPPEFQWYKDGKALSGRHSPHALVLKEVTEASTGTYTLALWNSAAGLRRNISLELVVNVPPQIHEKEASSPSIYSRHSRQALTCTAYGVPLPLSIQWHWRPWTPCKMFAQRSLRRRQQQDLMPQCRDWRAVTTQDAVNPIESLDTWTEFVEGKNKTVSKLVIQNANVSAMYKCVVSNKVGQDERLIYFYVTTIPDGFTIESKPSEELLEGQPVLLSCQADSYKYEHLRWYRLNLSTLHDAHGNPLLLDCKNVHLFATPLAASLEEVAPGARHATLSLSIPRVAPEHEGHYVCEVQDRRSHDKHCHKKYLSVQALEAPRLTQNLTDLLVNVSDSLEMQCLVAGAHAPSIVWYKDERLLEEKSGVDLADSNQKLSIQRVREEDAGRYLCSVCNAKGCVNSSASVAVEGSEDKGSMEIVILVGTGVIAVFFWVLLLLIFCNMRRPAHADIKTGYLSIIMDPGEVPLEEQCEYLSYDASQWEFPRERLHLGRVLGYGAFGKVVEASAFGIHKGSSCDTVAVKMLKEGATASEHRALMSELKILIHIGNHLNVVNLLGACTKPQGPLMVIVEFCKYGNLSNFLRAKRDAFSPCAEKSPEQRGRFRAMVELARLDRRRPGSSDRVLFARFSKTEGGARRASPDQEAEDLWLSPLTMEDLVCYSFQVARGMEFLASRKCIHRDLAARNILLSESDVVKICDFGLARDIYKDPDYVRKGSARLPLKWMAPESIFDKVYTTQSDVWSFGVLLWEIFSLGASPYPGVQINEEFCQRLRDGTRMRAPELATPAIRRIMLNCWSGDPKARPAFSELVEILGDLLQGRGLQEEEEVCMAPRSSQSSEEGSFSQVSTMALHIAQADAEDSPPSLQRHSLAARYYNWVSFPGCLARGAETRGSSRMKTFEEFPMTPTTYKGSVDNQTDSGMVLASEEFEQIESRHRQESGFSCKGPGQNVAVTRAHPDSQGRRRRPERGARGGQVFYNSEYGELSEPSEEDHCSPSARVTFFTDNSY

Cc1ccc(NC(=O)Nc2nnc(Sc3ncnc4cc(OCCCN5CCOCC5)ccc34)s2)cc1
pIC50 [1]: < 5.00 | Activity [2]: inactive | pIC50 [3]: < 4.70 | pIC50 [4]: 5.43 | pIC50 [5]: < 4.70 | Cmax [6]: 5310 ng/mL | pIC50 [7]: < 5.00 | pIC50 [8]: < 5.00 | pIC50 [9]: < 5.00 | Activity [10]: Active | pIC50 [11]: 4.90 | pIC50 [12]: < 5.00 | pIC50 [13]: < 5.00 | pIC50 [14]: < 4.70 | Activity [15]: tde | Activity [16]: Active | pIC50 [17]: < 5.00 | pIC50 [18]: < 4.70 | pIC50 [19]: 8.00 | pIC50 [20]: 5.43 | pIC50 [21]: < 5.00 | inhibition in vivo at 100 mg/kg [22]: 115% | pIC50 [23]: 5.20 | pIC50 [24]: 4.80 | pIC50 [25]: 5.82
